ChEMBL document CHEMBL5724801, “EUbOPEN Chemogenomics Library - Multiplex” (2024)
“And” between values parts separate entries of the source, which are not always exact repeats. Equal entries are not always repeated.

What was measured:
HEK-293T = test: Multiplex assay against HEK293T; format: toxicity, cell-based; settings: human
Method in brief: (§1)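 Live cells carried four stains from seeding: Hoechst33342, BioTracker Green Microtubule Cytoskeleton Dye, MitoTracker Red and Annexin V Alexa Fluor 680. They were imaged on a CQ1 microscope at 37°C and 5% CO2 after compound addition. Using CellPathfinder machine-learning gating, cells were split into Hoechst high-intensity objects or normal cells, normal cells into healthy, pyknosed or fragmented nuclei, and pyknosed cells into mitotic or apoptotic; tubulin, mitochondrial-mass and membrane-permeability phenotypes are per cents of healthy-nucleus cells.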

U2OS = test: Multiplex assay against U2OS; format: toxicity, cell-based; settings: human; method in brief: as §1
[1] = 24 h, 10 µM, compound concentration 10 uM
[2] = 48 h, 1 µM, compound concentration 1 uM
[3] = 48 h, 10 µM, compound concentration 10 uM
[4] = 12 h, 1 µM, compound concentration 1 uM
[5] = 12 h, 10 µM, compound concentration 10 uM
[6] = 24 h, 1 µM, compound concentration 1 uM

CN1CCN(c2ccc(Nc3c4ccccc4nc4ccccc34)cc2)CC1.Cl.Cl.O
Population Fragmented Nuclei (%) (HEK-293T; [1]): 28% and 45%
Population Healthy Nuclei (%) (HEK-293T; [1]): 69% and 53%
Population Hoechst High Intensity Objects (%) (HEK-293T; [1]): 2% and 0%
Population Membrane Permeable-Phenotype (%) (HEK-293T; [1]): 0%
Population Mitochondria Different-Phenotype (%) (HEK-293T; [1]): 100%
Population Mitotic Cells (%) (HEK-293T; [1]): 0%
Population Normal (%) (HEK-293T; [1]): 97% and 99%
Population Pyknosed Nuclei (%) (HEK-293T; [1]): 2% and 0%
Population Tubulin-Different-Phenotype (%) (HEK-293T; [1]): 92% and 91%
Total Cell Count (HEK-293T; [1]): 247 and 206
Population Apoptotic (%) (HEK-293T; [2]): 45% and 60%
Population Fragmented Nuclei (%) (HEK-293T; [2]): 11% and 10%
Population Healthy Nuclei (%) (HEK-293T; [2]): 82% and 85%
Population Hoechst High Intensity Objects (%) (HEK-293T; [2]): 3% and 1%
Population Membrane Permeable-Phenotype (%) (HEK-293T; [2]): 0%
Population Mitochondria Different-Phenotype (%) (HEK-293T; [2]): 30% and 36%
Population Mitotic Cells (%) (HEK-293T; [2]): 54% and 40%
Population Normal (%) (HEK-293T; [2]): 96% and 98%
Population Pyknosed Nuclei (%) (HEK-293T; [2]): 6% and 3%
Population Tubulin-Different-Phenotype (%) (HEK-293T; [2]): 16% and 12%
Total Cell Count (HEK-293T; [2]): 581 and 411
Population Apoptotic (%) (HEK-293T; [3]): 100% and 66%
Population Fragmented Nuclei (%) (HEK-293T; [3]): 34% and 52%
Population Healthy Nuclei (%) (HEK-293T; [3]): 56% and 46%
Population Hoechst High Intensity Objects (%) (HEK-293T; [3]): 11% and 5%
Population Membrane Permeable-Phenotype (%) (HEK-293T; [3]): 0%
Population Mitochondria Different-Phenotype (%) (HEK-293T; [3]): 100% and 99%
Population Normal (%) (HEK-293T; [3]): 88% and 94%
Population Pyknosed Nuclei (%) (HEK-293T; [3]): 9% and 1%
Population Tubulin-Different-Phenotype (%) (HEK-293T; [3]): 88% and 89%
Total Cell Count (HEK-293T; [3]): 318 and 272
Population Apoptotic (%) (U2OS; [4]): 100% and 87%
Population Fragmented Nuclei (%) (U2OS; [4]): 25% and 23%
Population Healthy Nuclei (%) (U2OS; [4]): 65% and 69%
Population Hoechst High Intensity Objects (%) (U2OS; [4]): 0%
Population Membrane Permeable-Phenotype (%) (U2OS; [4]): 19% and 14%
Population Mitochondria Different-Phenotype (%) (U2OS; [4]): 7% and 13%
Population Mitotic Cells (%) (U2OS; [4]): 0% and 12%
Population Normal (%) (U2OS; [4]): 99% and 100%
Population Pyknosed Nuclei (%) (U2OS; [4]): 8% and 7%
Population Tubulin-Different-Phenotype (%) (U2OS; [4]): 17% and 13%
Total Cell Count (U2OS; [4]): 193 and 107
Population Apoptotic (%) (U2OS; [5]): 93% and 100%
Population Fragmented Nuclei (%) (U2OS; [5]): 54% and 62%
Population Healthy Nuclei (%) (U2OS; [5]): 38% and 31%
Population Hoechst High Intensity Objects (%) (U2OS; [5]): 0% and 2%
Population Membrane Permeable-Phenotype (%) (U2OS; [5]): 65% and 70%
Population Mitochondria Different-Phenotype (%) (U2OS; [5]): 95% and 100%
Population Mitotic Cells (%) (U2OS; [5]): 6% and 0%
Population Normal (%) (U2OS; [5]): 99% and 97%
Population Pyknosed Nuclei (%) (U2OS; [5]): 7% and 6%
Population Tubulin-Different-Phenotype (%) (U2OS; [5]): 82% and 85%
Total Cell Count (U2OS; [5]): 213 and 132
Population Apoptotic (%) (U2OS; [6]): 92% and 100%
Population Fragmented Nuclei (%) (U2OS; [6]): 28% and 29%
Population Healthy Nuclei (%) (U2OS; [6]): 64% and 60%
Population Hoechst High Intensity Objects (%) (U2OS; [6]): 1% and 4%
Population Membrane Permeable-Phenotype (%) (U2OS; [6]): 10% and 5%
Population Mitochondria Different-Phenotype (%) (U2OS; [6]): 6% and 12%
Population Mitotic Cells (%) (U2OS; [6]): 7% and 0%
Population Normal (%) (U2OS; [6]): 98% and 95%
Population Pyknosed Nuclei (%) (U2OS; [6]): 6% and 10%
Population Tubulin-Different-Phenotype (%) (U2OS; [6]): 7% and 6%
Total Cell Count (U2OS; [6]): 200 and 124
Population Apoptotic (%) (U2OS; [1]): 100% and 90%
Population Fragmented Nuclei (%) (U2OS; [1]): 46% and 69%
Population Healthy Nuclei (%) (U2OS; [1]): 42% and 23%
Population Hoechst High Intensity Objects (%) (U2OS; [1]): 4% and 10%
Population Membrane Permeable-Phenotype (%) (U2OS; [1]): 85% and 96%
Population Mitochondria Different-Phenotype (%) (U2OS; [1]): 96% and 100%
Population Mitotic Cells (%) (U2OS; [1]): 0% and 10%
Population Normal (%) (U2OS; [1]): 95% and 89%
Population Pyknosed Nuclei (%) (U2OS; [1]): 11% and 7%
Population Tubulin-Different-Phenotype (%) (U2OS; [1]): 90% and 100%
Total Cell Count (U2OS; [1]): 205 and 148
Population Apoptotic (%) (U2OS; [2]): 87% and 100%
Population Fragmented Nuclei (%) (U2OS; [2]): 36% and 40%
Population Healthy Nuclei (%) (U2OS; [2]): 52% and 47%
Population Hoechst High Intensity Objects (%) (U2OS; [2]): 4% and 5%
Population Mitochondria Different-Phenotype (%) (U2OS; [2]): 4% and 7%
Population Mitotic Cells (%) (U2OS; [2]): 12% and 0%
Population Normal (%) (U2OS; [2]): 95% and 94%
Population Pyknosed Nuclei (%) (U2OS; [2]): 10% and 12%
Population Tubulin-Different-Phenotype (%) (U2OS; [2]): 3% and 9%
Total Cell Count (U2OS; [2]): 231 and 147
Population Apoptotic (%) (U2OS; [3]): 96% and 100%
Population Fragmented Nuclei (%) (U2OS; [3]): 53% and 76%
Population Healthy Nuclei (%) (U2OS; [3]): 30% and 19%
Population Hoechst High Intensity Objects (%) (U2OS; [3]): 18% and 15%
Population Membrane Permeable-Phenotype (%) (U2OS; [3]): 91% and 100%
Population Mitochondria Different-Phenotype (%) (U2OS; [3]): 90% and 96%
Population Mitotic Cells (%) (U2OS; [3]): 3% and 0%
Population Normal (%) (U2OS; [3]): 81% and 84%
Population Tubulin-Different-Phenotype (%) (U2OS; [3]): 93% and 100%
Total Cell Count (U2OS; [3]): 243 and 173
